From paper PMC2664388 (Pharmaceutical research, 2008)
Read-outs that look alike come from different tables or passages of the source.

Assays:
[1] = Trans-epithelial electrical resistance; assay type: in vitro ADME, New Zealand albino rabbits; settings: transport buffers with or without 5% HP-β-CD, 3h
[2] = Permeation across sclera/choroid/RPE, Valia-Chein side-bi-side cells; settings: for Permeability across sclera/choroid/RPE: 150μM in DPBS with 5% HP-β-CD, 37°C
[3] = Corneal permeation, side-bi-side diffusion apparatus; assay type: in vitro ADME, New Zealand albino rabbits; settings: for Transcorneal permeability: 150μM in DPBS with 5% HP-β-CD, 34°C
[4] = Aqueous solubility, shake flask method; assay type: physicochemical; settings: 25°C, 24h
[5] = pH solution stability in buffers; assay type: physicochemical
Outline: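 Test compound (25 μL of a 1 mg/mL stock) was added to 5 mL of USP buffer pre-equilibrated at 25 or 40°C. Content was measured by RP-HPLC on a C18 column with UV at 284 nm. The mobile phase was 20 mM KH2PO4 (pH 2.5) and acetonitrile at 75:25, run at 1 mL/min.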

[6] = sonicated 15min, equilibration 4 days; ref 29 Tommasini et al.; cited from earlier work
[7] = ref 21 Serra et al., cited from earlier work
[8] = sonicated 15min, equilibration 4 days; ref 29 Tommasini et al.; cited from earlier work; remark: listed apart in the source
[9] = Phase solubility with HP-β-CD; assay type: physicochemical
[10] = Transscleral permeation, Valia-Chein side-bi-side cells; assay type: in vitro ADME, New Zealand albino rabbits; settings: 150μM in DPBS with 5% HP-β-CD, 37°C
[11] = oral administration, cumulative urinary recovery; ref 14 Ameer et al.; cited from earlier work
[12] = Stability in ocular tissue homogenates; assay type: in vitro ADME, New Zealand albino rabbits; settings: 37°C, after 15h, 1mg/mL protein

Question: For `CC(O)COC[C@H]1O[C@@H]2O[C@H]3[C@H](O)[C@@H](O)[C@@H](O[C@H]4[C@H](O)[C@@H](O)[C@@H](O[C@H]5[C@H](O)[C@@H](O)[C@@H](O[C@H]6[C@H](O)[C@@H](O)[C@@H](O[C@H]7[C@H](O)[C@@H](O)[C@@H](O[C@H]8[C@H](O)[C@@H](O)[C@@H](O[C@H]1[C@H](O)[C@H]2O)O[C@@H]8COCC(C)O)O[C@@H]7COCC(C)O)O[C@@H]6COCC(C)O)O[C@@H]5COCC(C)O)O[C@@H]4COCC(C)O)O[C@@H]3COCC(C)O` (stereo partly drawn) [HP-β-CD, 2-hydroxypropyl-beta-cyclodextrin], which TEER of corneas [1] is on record?
Answer: 5±0.3 KΩcm^2

Question: For `OCC(O)C(O)C(O)C(O)[14CH2]O` (stereo not drawn) [[^14C]mannitol], which “Mean percent cumulative amount transported per hour across the sclera/choroid/RPE” value ([2]; 0.5 μCi/mL) is on record?
Answer: 0.1±0.04 percent per hour

Question: And the “Mean percent cumulative amount transported per hour across the cornea” value ([3]; 0.5 μCi/mL, 3h experiment)?
Answer: 1±0.15 percent per hour

Question: Which “Saturation Solubility” value ([4]; Water (0% HP-β-CD)) does the source give for `COc1ccc([C@@H]2CC(=O)c3c(O)cc(O[C@@H]4O[C@H](CO[C@@H]5O[C@@H](C)[C@H](O)[C@@H](O)[C@H]5O)[C@@H](O)[C@H](O)[C@H]4O)cc3O2)cc1O` [hesperidin, hesperetin 7-rutinoside] here?
Answer: 4.95 ± 0.99 µg/mL

Question: What about the “Saturation Solubility” value ([4]; pH 1.21, 200 mM buffer) of the same compound?
Answer: 4.15 ± 0.34 µg/mL

Question: And the “Saturation Solubility” value ([4]; pH 3.11, 200 mM buffer)?
Answer: 8.44 ± 0.47 µg/mL

Question: What about the “Saturation Solubility” value ([4]; pH 5.12, 200 mM buffer) of the same compound?
Answer: 5.96 ± 1.92 µg/mL

Question: And the “Saturation Solubility” value ([4]; pH 7.48, 200 mM buffer)?
Answer: 5.26 ± 0.31 µg/mL

Question: What about the “Saturation Solubility” value ([4]; pH 9.11, 200 mM buffer) of the same compound?
Answer: 8.93 ± 0.73 µg/mL

Question: What about the “Permeability across sclera/choroid/RPE” value ([2]; RPE to sclera (R-S) direction) of the same compound?
Answer: 1.52±0.78×10^−6 cm/s

Question: And the “Permeability across sclera/choroid/RPE” value ([2]; sclera to RPE (S-R) direction)?
Answer: 0.82±0.69×10^−6 cm/s

Question: What about the “Stability in aqueous solutions (decrease in hesperidin content)” value ([5]; pH 1.2, 3, 5, 7.4, 25 and 40°C, upto 2 months) of the same compound?
Answer: did not demonstrate any decrease

Question: What about the Degradation rate constant ([5]; pH 9, 25°C) of the same compound?
Answer: 0.03 day⁻¹

Question: And the Half-life ([5]; pH 9, 25°C)?
Answer: 23 days

Question: And the Degradation rate constant ([5]; pH 9, 40°C)?
Answer: 0.15 day⁻¹

Question: And the Half-life ([5]; pH 9, 40°C)?
Answer: 4.5 days

Question: And the Intrinsic solubility [6]?
Answer: 36 µM

Question: And the Transcorneal permeability ([3]; apical to basolateral (A-B))?
Answer: 1.11±0.86×10^−6 cm/s

Question: And the Transcorneal permeability ([3]; basolateral to apical (B-A))?
Answer: 1.16±0.05×10^−6 cm/s

Question: What about the pKa ([7]; all of the alcoholic hydroxyl groups) of the same compound?
Answer: greater than 11.5

Question: And the pKa ([7]; two phenolic hydroxyl groups)?
Answer: 10±0.2

Question: What about the “Binding constant with HP-β-CD” value [8] of the same compound?
Answer: 60 M⁻¹

Question: And the “Fold Increase in solubility” value ([9]; 1 %w/v HP-β-CD)?
Answer: 9

Question: And the “Hesperidin Solubility” value ([9]; 1 %w/v HP-β-CD in water, 25°C, 24h)?
Answer: 42.97 ± 4.28 µg/mL

Question: What about the “Fold Increase in solubility” value ([9]; 2.5 %w/v HP-β-CD) of the same compound?
Answer: 18

Question: And the “Hesperidin Solubility” value ([9]; 2.5 %w/v HP-β-CD in water, 25°C, 24h)?
Answer: 83.34 ± 6.34 µg/mL

Question: What about the “Fold Increase in solubility” value ([9]; 5 %w/v HP-β-CD) of the same compound?
Answer: 37

Question: What about the “Hesperidin Solubility” value ([9]; 5 %w/v HP-β-CD in water, 25°C, 24h) of the same compound?
Answer: 169.90 ± 25.36 µg/mL

Question: What about the “Fold Increase in solubility” value ([9]; 7.5 %w/v HP-β-CD) of the same compound?
Answer: 48

Question: And the “Hesperidin Solubility” value ([9]; 7.5 %w/v HP-β-CD in water, 25°C, 24h)?
Answer: 219.03 ± 15.62 µg/mL

Question: And the “Fold Increase in solubility” value ([9]; 10 %w/v HP-β-CD)?
Answer: 55

Question: And the “Hesperidin Solubility” value ([9]; 10 %w/v HP-β-CD in water, 25°C, 24h)?
Answer: 252.77 ± 8.81 µg/mL

Question: And the “Fold Increase in solubility” value ([9]; 15 %w/v HP-β-CD)?
Answer: 76

Question: And the “Hesperidin Solubility” value ([9]; 15 %w/v HP-β-CD in water, 25°C, 24h)?
Answer: 348.55 ± 5.28 µg/mL

Question: And the “Hesperidin Solubility” value ([9]; 20 %w/v HP-β-CD in water, 25°C, 24h)?
Answer: 431.97 ± 0.43 µg/mL

Question: What about the “Binding constant (K) with HP-β-CD, 1:1 complex” value ([9]; from phase solubility plot, 25°C, 24h) of the same compound?
Answer: 625 ± 78 M⁻¹

Question: And the “Permeability across sclera alone” value [10]?
Answer: 10.2±2.1×10^−6 cm/s

Question: And the Bioavailability [11]?
Answer: < 25%

Question: And the “Hesperetin generation, or decrease in hesperidin concentrations, in the homogenates” value [12]?
Answer: not observed
